{"source": "ChEMBL document CHEMBL4043283", "about": "“Discovery and Preclinical Development of IIIM-290, an Orally Active Potent Cyclin-Dependent Kinase Inhibitor” (J Med Chem, 2018)", "key": {"[1]": {"tested_on": "DU-145", "assay": "Growth inhibition of human DU145 cells after 48 hrs by MTT assay", "type": "functional", "details": "DU-145, 48 h", "summary_of_the_method": "(§1)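 Cancer cell lines sourced from the National Cancer Institute (USA). Cells kept in appropriate growth medium at 37 °C, 95% humidity, 5% CO2. Antiproliferation read by tetrazolium (MTT) assay. GI50 values were determined only for compounds selected after an initial single-concentration screen.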"}, "[2]": {"tested_on": "HCT-116", "assay": "Antitumor activity against human HCT116 cells xenografted in CD1 nude mouse assessed as tumor growth inhibition at 50 mg/kg, po qd administered on day 10 to 25 post tumor inoculation relative to control", "type": "functional", "details": "HCT-116, po, 240 h, read-out: TGI"}, "[3]": {"target": "CYP3A4 (Homo sapiens, UniProt P08684)", "sequence (P08684 whole entry)": "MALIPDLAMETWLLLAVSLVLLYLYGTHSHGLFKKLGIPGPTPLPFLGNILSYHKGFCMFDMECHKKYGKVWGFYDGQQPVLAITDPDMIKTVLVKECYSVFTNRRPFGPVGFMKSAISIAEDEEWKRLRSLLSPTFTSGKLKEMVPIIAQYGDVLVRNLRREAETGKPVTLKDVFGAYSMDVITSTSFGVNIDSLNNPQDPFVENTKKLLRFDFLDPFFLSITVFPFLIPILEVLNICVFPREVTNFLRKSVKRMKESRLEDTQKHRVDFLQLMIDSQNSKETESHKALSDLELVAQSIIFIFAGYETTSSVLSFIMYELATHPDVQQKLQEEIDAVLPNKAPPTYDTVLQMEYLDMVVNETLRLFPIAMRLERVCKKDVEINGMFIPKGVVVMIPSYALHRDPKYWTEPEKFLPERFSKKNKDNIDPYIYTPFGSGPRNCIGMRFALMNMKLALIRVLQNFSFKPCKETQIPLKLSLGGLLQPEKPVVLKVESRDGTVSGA", "assay": "Inhibition of human CYP3A4 at 2 uM using fluorogenic substrate after 5 mins by fluorometric method relative to control", "type": "ADME", "details": "probe fluorogenic substrate"}, "[4]": {"target": "Receptor tyrosine-protein kinase erbB-3 (Homo sapiens) (UniProt P21860)", "sequence (P21860 whole entry)": "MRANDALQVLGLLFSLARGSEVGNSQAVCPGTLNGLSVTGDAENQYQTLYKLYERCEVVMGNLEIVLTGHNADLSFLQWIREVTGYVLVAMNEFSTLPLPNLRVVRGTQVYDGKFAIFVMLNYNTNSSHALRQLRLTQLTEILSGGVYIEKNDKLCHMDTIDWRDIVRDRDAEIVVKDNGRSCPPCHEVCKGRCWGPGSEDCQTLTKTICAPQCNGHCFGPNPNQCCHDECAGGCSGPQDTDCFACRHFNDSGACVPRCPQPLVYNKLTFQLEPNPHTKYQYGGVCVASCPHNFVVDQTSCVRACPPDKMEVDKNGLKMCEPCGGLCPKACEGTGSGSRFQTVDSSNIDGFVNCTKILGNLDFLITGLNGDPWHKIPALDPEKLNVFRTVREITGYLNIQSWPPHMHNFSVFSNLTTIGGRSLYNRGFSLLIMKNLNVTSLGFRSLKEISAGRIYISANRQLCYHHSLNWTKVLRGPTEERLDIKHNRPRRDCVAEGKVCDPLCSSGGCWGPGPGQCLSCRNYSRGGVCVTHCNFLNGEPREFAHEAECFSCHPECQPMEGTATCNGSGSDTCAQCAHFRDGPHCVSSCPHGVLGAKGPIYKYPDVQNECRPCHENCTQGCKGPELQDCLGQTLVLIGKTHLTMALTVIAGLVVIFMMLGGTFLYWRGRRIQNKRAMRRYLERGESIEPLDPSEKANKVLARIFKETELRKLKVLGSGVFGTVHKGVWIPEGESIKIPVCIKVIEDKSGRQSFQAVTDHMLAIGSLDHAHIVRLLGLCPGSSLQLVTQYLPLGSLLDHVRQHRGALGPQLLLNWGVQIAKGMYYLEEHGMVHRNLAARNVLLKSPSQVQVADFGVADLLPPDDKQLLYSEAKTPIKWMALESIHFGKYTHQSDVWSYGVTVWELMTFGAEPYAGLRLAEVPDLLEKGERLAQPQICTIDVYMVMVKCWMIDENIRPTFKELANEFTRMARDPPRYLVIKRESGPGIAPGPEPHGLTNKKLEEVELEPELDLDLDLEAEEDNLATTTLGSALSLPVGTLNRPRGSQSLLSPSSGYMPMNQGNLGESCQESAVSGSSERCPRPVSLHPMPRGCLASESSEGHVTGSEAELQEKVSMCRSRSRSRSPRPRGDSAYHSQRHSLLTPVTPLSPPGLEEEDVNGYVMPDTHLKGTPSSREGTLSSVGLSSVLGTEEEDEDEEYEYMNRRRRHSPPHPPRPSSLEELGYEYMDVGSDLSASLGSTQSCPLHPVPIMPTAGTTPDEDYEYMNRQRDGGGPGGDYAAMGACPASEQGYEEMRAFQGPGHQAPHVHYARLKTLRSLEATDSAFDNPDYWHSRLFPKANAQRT", "assay": "Inhibition of partial length wild type human ERBB3 expressed in mammalian expression system at 0.5 uM by KINOMEscan method relative to control", "summary_of_the_method": "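Competition binding screen (KINOMEscan) at 0.5 μM; primary binding read out as % of control, lower values indicating stronger interaction.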"}, "[5]": {"assay": "Metabolic stability in mouse plasma assessed as parent compound remaining after 8 hrs by HPLC method", "type": "ADME, cell-free", "details": "read-out: Stability"}, "[6]": {"target": "CDK9/Cyclin K (Homo sapiens, UniProt P50750)", "sequence (P50750 whole entry)": "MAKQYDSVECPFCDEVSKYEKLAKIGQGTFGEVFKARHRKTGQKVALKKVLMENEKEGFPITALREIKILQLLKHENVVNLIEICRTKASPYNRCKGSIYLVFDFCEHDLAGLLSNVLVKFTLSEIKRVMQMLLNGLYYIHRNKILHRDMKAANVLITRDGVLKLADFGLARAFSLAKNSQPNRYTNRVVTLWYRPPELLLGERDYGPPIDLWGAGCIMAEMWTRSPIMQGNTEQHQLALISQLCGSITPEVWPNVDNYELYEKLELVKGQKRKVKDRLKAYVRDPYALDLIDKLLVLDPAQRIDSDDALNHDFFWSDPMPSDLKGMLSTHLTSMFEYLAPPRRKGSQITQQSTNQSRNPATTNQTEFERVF", "sequence (O75909 whole entry, further chain)": "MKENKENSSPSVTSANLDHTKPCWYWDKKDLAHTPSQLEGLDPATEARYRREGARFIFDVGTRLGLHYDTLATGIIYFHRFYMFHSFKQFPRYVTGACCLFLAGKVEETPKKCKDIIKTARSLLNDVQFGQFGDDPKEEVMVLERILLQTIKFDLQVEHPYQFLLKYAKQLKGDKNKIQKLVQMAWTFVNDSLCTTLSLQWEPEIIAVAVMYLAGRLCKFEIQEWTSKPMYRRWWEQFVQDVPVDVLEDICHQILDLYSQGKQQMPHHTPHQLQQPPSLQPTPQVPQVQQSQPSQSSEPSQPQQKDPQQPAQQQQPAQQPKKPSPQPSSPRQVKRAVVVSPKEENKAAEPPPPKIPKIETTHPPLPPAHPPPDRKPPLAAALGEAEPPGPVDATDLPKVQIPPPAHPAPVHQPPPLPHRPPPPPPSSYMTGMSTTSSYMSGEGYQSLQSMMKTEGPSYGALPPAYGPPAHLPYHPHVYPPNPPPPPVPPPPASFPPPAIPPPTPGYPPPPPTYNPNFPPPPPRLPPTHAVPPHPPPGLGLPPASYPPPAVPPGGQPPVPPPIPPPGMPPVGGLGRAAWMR", "assay": "Inhibition of CDK9/cyclin K (unknown origin) after 30 mins in presence of [33P]-gamma-ATP by filter binding assay", "type": "protein-complex assay"}, "[7]": {"assay": "Efflux ratio of apparent permeability across basolateral to apical side over apical to basolateral side in human Caco2 cells after 90 mins by LC-MS/MS analysis", "type": "ADME, cell-based", "details": "Caco-2", "summary_of_the_method": "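Caco-2 monolayers cultured for 21 days. Test compound applied in HBSS buffer with 10 mM HEPES. Samples drawn from both the apical and basolateral chambers.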"}, "[8]": {"tested_on": "alpha-1 acid glycoprotein", "assay": "Binding affinity to alpha-1 acid glycoprotein (unknown origin)", "type": "ADME", "details": "human, read-out: PB (converted)"}, "[9]": {"assay": "Elimination half life in BALB/c mouse at 10 mg/kg, po by LC-MS/MS analysis", "type": "ADME, organism-based", "details": "in vivo, read-out: beta t1/2 (converted)"}, "[10]": {"assay": "Growth inhibition of human HEK293 cells after 48 hrs by MTT assay", "type": "cell-based"}, "[11]": {"tested_on": "MIA PaCa-2", "assay": "Induction of apoptosis in human MIAPaCa2 cells assessed as formation of apoptotic bodies after 24 hrs by scanning electron microscopy", "type": "functional, cell-based", "summary_of_the_method": "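Cells exposed to different compound concentrations for 24 h on coverslips, fixed in 2.5% glutaraldehyde in 0.1 M phosphate buffer pH 7.2 (4 °C, 24 h), postfixed in 1% OsO4 4 h, ethanol-dehydrated, critical-point dried with HMDS, gold-coated, imaged at 20 kV.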"}, "[12]": {"tested_on": "MCF7", "assay": "Growth inhibition of human MCF7 cells at 10 uM after 48 hrs by MTT assay relative to control", "type": "functional", "details": "MCF7, 48 h, read-out: GI", "summary_of_the_method": "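Single-concentration primary screen at 10 μM by MTT assay. Cells were NCI-sourced cancer lines grown in appropriate medium at 37 °C, 95% humidity, 5% CO2. Growth inhibition is expressed relative to control.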"}, "[13]": {"assay": "Protein binding in human plasma at 3 uM after 5 hrs by equilibrium dialysis method", "type": "ADME, cell-free", "details": "read-out: PPB (converted)"}, "[14]": {"assay": "Half life in rat liver microsomes at 100 uM after 30 mins by LC-MS/MS analysis", "type": "ADME, microsome", "summary_of_the_method": "(§2)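 Parent loss followed over time to give half-life, with NADPH as cofactor for microsomal phase I metabolism.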"}, "[15]": {"tested_on": "Lung", "assay": "Drug uptake in Sprague-Dawley rat lung at 30 mg/kg, po after 8 hrs", "type": "ADME, organism-based", "details": "in vivo"}, "[16]": {"assay": "Intrinsic clearance in rat hepatocytes assessed per million cells at 3 uM after 180 mins by LC-MS/MS analysis", "type": "ADME, cell-based, Hepatocyte", "details": "read-out: CLH"}, "[17]": {"target": "Cytochrome P450 2C19 (Homo sapiens, UniProt P33261)", "assay": "Inhibition of human CYP2C19 using fluorogenic substrate preincubated with co-factor for 10 mins followed by enzyme-substrate addition by fluorometric method", "type": "ADME", "summary_of_the_method": "(§3)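 Cofactor plus test item or vehicle, in triplicate, preincubated 10 min at 37 °C; prewarmed enzyme–substrate mix added and incubated at 37 °C with shaking. Quench: acetonitrile (CYP2C19, CYP3A4) or 0.25 M Tris in 60% methanol (CYP2C9, CYP2D6). Metabolite fluorescence read; % inhibition computed against enzyme controls and enzyme-free blanks.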"}, "[18]": {"assay": "Apparent permeability across basolateral to apical side in human Caco2 cells after 90 mins by LC-MS/MS analysis", "type": "ADME, cell-based", "details": "Caco-2"}, "[19]": {"target": "serum albumin (Homo sapiens, UniProt P02768)", "sequence (P02768 whole entry)": "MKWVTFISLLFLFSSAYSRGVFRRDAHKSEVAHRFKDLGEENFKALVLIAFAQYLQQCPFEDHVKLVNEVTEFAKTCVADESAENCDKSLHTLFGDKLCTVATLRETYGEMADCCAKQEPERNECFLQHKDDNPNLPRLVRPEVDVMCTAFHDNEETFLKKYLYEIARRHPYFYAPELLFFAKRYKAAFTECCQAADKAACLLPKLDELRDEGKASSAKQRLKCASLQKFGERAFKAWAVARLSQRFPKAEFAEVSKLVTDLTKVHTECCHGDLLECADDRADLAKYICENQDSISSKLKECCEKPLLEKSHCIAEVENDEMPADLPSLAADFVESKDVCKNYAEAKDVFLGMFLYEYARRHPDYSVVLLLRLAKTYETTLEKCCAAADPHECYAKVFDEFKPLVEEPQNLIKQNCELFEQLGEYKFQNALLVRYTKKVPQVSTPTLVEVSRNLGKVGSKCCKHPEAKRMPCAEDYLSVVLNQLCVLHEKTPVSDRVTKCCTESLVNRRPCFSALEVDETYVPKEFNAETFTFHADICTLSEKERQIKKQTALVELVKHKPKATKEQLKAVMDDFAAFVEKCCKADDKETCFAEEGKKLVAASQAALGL", "assay": "Binding affinity to human serum albumin", "type": "ADME", "details": "read-out: PB (converted)"}, "[20]": {"assay": "Half life in monkey liver microsomes at 100 uM after 30 mins by LC-MS/MS analysis", "type": "ADME, Macaca mulatta, microsome", "details": "rhesus monkey", "summary_of_the_method": "as §2"}, "[21]": {"tested_on": "PANC-1", "assay": "Growth inhibition of human PANC1 cells after 48 hrs by MTT assay", "type": "functional", "details": "PANC-1, 48 h", "summary_of_the_method": "as §1"}, "[22]": {"target": "CDK3/Cyclin E (Homo sapiens, UniProt Q00526)", "sequence (P24864 whole entry)": "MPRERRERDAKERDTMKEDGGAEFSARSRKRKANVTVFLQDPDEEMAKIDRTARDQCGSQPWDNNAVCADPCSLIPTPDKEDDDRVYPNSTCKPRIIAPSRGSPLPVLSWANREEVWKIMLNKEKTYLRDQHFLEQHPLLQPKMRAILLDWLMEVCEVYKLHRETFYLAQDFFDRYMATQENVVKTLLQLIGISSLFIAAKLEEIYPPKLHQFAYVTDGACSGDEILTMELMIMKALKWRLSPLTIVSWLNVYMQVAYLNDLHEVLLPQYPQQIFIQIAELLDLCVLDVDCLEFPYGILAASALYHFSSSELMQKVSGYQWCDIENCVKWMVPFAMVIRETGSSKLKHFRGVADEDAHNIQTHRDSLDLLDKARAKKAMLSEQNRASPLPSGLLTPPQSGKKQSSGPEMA", "sequence (Q00526 whole entry)": "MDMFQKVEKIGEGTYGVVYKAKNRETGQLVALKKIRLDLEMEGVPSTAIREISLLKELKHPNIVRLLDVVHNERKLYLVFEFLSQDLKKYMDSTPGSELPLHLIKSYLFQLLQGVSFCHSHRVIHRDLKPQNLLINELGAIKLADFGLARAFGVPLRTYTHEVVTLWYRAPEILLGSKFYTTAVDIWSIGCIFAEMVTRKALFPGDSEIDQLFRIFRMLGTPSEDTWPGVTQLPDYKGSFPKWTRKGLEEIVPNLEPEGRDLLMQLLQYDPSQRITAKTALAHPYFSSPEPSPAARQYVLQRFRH", "assay": "Inhibition of CDK3/cyclin E (unknown origin) after 30 mins in presence of [33P]-gamma-ATP by filter binding assay", "type": "protein-complex assay"}, "[23]": {"assay": "Clearance in BALB/c mouse at 1 mg/kg, iv by LC-MS/MS analysis", "type": "ADME, organism-based", "details": "in vivo"}, "[24]": {"assay": "AUC in BALB/c mouse at 3 mg/kg, po by LC-MS/MS analysis", "type": "ADME, organism-based", "details": "in vivo"}, "[25]": {"assay": "Thermodynamic equilibrium solubility of compound in water after 5 hrs by shake flask method", "type": "physicochemical", "details": "read-out: Therm_solubility"}, "[26]": {"target": "Cytochrome P450 3A4 (Homo sapiens, UniProt P08684)", "sequence (P08684 whole entry)": "as the sequence (P08684 whole entry) above", "assay": "Inhibition of human CYP3A4 using fluorogenic substrate preincubated with co-factor for 10 mins followed by enzyme-substrate addition by fluorometric method", "type": "ADME", "summary_of_the_method": "as §3"}, "[27]": {"assay": "Growth inhibition of human NCI-H322 cells after 48 hrs by MTT assay", "type": "functional", "details": "NCI-H322, 48 h", "summary_of_the_method": "as §1"}, "[28]": {"assay": "Half life in monkey hepatocytes at 3 uM after 180 mins by LC-MS/MS analysis", "type": "ADME, cell-based, Macaca mulatta, Hepatocyte", "details": "rhesus monkey"}, "[29]": {"assay": "Half life in rat liver S9 fraction preincubated for 5 mins followed by NADPH addition measured after 30 mins by LC-MS/MS analysis", "type": "ADME, tissue-based", "summary_of_the_method": "as §2"}, "[30]": {"assay": "AUC (0 to infinity) in BALB/c mouse at 1 mg/kg, iv by LC-MS/MS analysis", "type": "ADME, organism-based", "set-up": "dose 1 mg/kg, route intravenous, time infinity", "details": "in vivo"}, "[31]": {"assay": "Half life in BALB/c mouse at 3 mg/kg, po by LC-MS/MS analysis", "type": "ADME, organism-based", "details": "in vivo"}, "[32]": {"tested_on": "Mus musculus", "assay": "Toxicity in CD1 nude mouse xenografted with human HCT116 cells assessed as change in body weight at 25 to 50 mg/kg, po qd administered on day 10 to 25 post tumor inoculation", "type": "organism-based", "details": "in vivo"}, "[33]": {"tested_on": "A-431", "assay": "Growth inhibition of human A431 cells after 48 hrs by MTT assay", "type": "functional", "details": "A-431, 48 h", "summary_of_the_method": "as §1"}, "[34]": {"tested_on": "MIA PaCa-2", "assay": "Antitumor activity against human MIAPaCa2 cells xenografted in CD1 nude mouse assessed as tumor growth inhibition at 25 mg/kg, po qd administered on day 10 to 25 post tumor inoculation", "type": "functional, organism-based"}, "[35]": {"target": "CDK6/cyclin D3 (Homo sapiens, UniProt Q00534)", "sequence (P30281 whole entry)": "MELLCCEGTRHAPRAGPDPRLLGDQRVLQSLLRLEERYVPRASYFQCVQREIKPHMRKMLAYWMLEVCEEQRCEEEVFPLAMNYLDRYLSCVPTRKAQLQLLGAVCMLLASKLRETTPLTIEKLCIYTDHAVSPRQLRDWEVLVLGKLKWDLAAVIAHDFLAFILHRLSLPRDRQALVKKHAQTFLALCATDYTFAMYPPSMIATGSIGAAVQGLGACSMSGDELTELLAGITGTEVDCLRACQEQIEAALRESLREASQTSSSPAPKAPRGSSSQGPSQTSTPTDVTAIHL", "sequence (Q00534 whole entry)": "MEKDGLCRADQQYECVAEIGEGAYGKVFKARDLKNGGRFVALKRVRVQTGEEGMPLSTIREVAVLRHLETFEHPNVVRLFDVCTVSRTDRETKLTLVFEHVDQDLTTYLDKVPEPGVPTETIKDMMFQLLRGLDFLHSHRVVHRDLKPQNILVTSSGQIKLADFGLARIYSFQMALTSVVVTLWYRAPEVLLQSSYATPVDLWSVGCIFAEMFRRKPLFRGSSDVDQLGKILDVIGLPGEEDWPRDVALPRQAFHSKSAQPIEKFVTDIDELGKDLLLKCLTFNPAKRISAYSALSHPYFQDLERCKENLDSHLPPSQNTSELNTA", "assay": "Inhibition of CDK6/cyclin D3 (unknown origin) after 30 mins in presence of [33P]-gamma-ATP by filter binding assay", "type": "protein-complex assay"}}, "note": "pIC50: −log10 of the molar value. Activity calls are given as the source filed them. The calls are words filed in the database; no cut-off is given here."}
{"smiles": "CN1CC[C@H](c2c(O)cc(O)c3c(=O)cc(/C=C/c4c(Cl)cccc4Cl)oc23)[C@H](O)C1", "values": [{"measurement": "GI50", "setting": "[1]", "value": 5, "unit": "µM"}, {"measurement": "inhibition in vivo at 50 mg/kg", "setting": "[2]", "value": "40 to 52", "unit": "%"}, {"measurement": "inhibition at 5 min, 2 µM", "setting": "[3]", "value": 30, "unit": "%"}, {"measurement": "inhibition", "setting": "[4]", "value": "> 98", "unit": "%"}, {"measurement": "remaining at 8 h", "setting": "[5]", "value": 94, "unit": "%"}, {"measurement": "pIC50", "setting": "[6]", "value": 6.39}, {"measurement": "efflux ratio at 1.5 h", "setting": "[7]", "value": 1.8}, {"measurement": "fraction unbound", "setting": "[8]", "value": 0.017}, {"measurement": "half-life", "setting": "[9]", "value": 4.65, "unit": "h"}, {"measurement": "GI50 at 48 h", "setting": "[10]", "value": 22, "unit": "µM"}, {"measurement": "Activity", "setting": "[11]", "value": "Active"}, {"measurement": "inhibition of growth at 10 µM", "setting": "[12]", "value": 80, "unit": "%"}, {"measurement": "fraction unbound at 5 h, 3 µM", "setting": "[13]", "value": 0.033}, {"measurement": "half-life at 100 µM", "setting": "[14]", "value": "> 0.5", "unit": "h"}, {"measurement": "Drug uptake", "setting": "[15]", "value": "Active"}, {"measurement": "hepatocyte CLint at 3 µM", "setting": "[16]", "value": 9.2, "unit": "µL/min/1e6 cells"}, {"measurement": "pIC50", "setting": "[17]", "value": "< 4.70"}, {"measurement": "Papp B→A at 1.5 h", "setting": "[18]", "value": 3.9, "unit": "×10⁻⁶ cm/s"}, {"measurement": "fraction unbound", "setting": "[19]", "value": 0.033}, {"measurement": "half-life at 100 µM", "setting": "[20]", "value": 0.417, "unit": "h"}, {"measurement": "GI50", "setting": "[21]", "value": 4, "unit": "µM"}, {"measurement": "pIC50", "setting": "[22]", "value": "< 6.00"}, {"measurement": "clearance", "setting": "[23]", "value": 55.4, "unit": "mL/min/kg"}, {"measurement": "AUC", "setting": "[24]", "value": 0.643, "unit": "µM·h"}, {"measurement": "solubility thermodynamic at 5 h", "setting": "[25]", "value": 20.3, "unit": "µg/mL"}, {"measurement": "pIC50", "setting": "[26]", "value": "< 4.70"}, {"measurement": "GI50", "setting": "[27]", "value": 2, "unit": "µM"}, {"measurement": "half-life at 3 µM", "setting": "[28]", "value": 5.43, "unit": "h"}, {"measurement": "half-life", "setting": "[29]", "value": 0.517, "unit": "h"}, {"measurement": "AUC(0-inf)", "setting": "[30]", "value": 0.653, "unit": "µM·h"}, {"measurement": "half-life", "setting": "[31]", "value": 3.09, "unit": "h"}, {"measurement": "Activity", "setting": "[32]", "value": "Non-Toxic"}, {"measurement": "GI50", "setting": "[33]", "value": 8, "unit": "µM"}, {"measurement": "TGI", "setting": "[34]", "value": "inactive"}, {"measurement": "pIC50", "setting": "[35]", "value": 6.70}]}
